An excerpt weighted towards active compounds, which were near 1.5% of everything screened.
V1aR counter – V1a receptor agonism, counter-screen for OXTR agonists | P37288 | 320,000 compounds, 0.25% hits | CHO-V1R cells, Fluo-8 calcium fluorescence, agonist mode; 0% DMSO, 100% 3 nM vasopressin | activation, % at 3 µM | AID 2797;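 active = activation above the mean activation of all tested compounds plus 3 SD, per screening run, cut at about 20% in these data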;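 also: signal is peak over basal fluorescence ratio across a 100 second FLIPR read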
CHRM4 PAM – potentiates acetylcholine response at human M4 receptor; activation, % at 3 µM; CHO-K1 hM4/Gqi5, Fluo-8 calcium fluorescence, ACh EC20; 0% = ACh EC20, 100% = maximal ACh; AID 624126; 360,000 compounds, 0.4% hits;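 active = activation above its plate's cutoff, the mean activation of sample wells plus 3 SD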
Target sequence (P08173 whole entry, looked up): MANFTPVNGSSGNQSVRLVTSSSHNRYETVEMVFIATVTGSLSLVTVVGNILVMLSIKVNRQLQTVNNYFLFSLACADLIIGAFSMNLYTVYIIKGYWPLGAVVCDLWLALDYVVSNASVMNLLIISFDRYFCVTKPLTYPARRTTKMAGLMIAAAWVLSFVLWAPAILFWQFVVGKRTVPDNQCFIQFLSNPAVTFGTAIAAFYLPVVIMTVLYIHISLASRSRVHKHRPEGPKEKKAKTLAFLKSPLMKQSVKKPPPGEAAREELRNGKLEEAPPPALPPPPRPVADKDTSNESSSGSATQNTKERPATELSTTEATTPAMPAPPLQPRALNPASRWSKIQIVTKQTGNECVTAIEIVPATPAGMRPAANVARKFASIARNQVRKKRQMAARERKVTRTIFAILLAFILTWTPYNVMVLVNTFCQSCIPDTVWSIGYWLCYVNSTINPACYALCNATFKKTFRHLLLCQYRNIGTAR
OXTR ag – activates the human oxytocin receptor; P30559; CHO-OTR cells, Fluo-8 calcium fluorescence; normalized: DMSO 0%, oxytocin 100%; activation, % at 3 µM; 320,000 compounds, 0.32% hits;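 active = activation above the mean of all tested compounds plus 3 SD, cutoff set per screening run, cut at about 20% in these data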;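 also: peak over basal fluorescence ratio from a 100 s FLIPR kinetic read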
CHRM4 agonist – CHRM4 agonism in calcium assay; P08173; CHO-K1 hM4/Gqi5, Fluo-8 calcium fluorescence; vehicle 0%, full acetylcholine response 100%; activation, % at 3 µM; 360,000 compounds, 0.14% hits; AID 624127;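 active = activation above the run mean over all test wells plus 3 SD, cut at about 32% in these data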;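 also: peak over basal fluorescence ratio per well then scaled between controls; 0% = DMSO wells and 100% = acetylcholine at EC100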
CHRM4 antagonist – blocks acetylcholine activation of human M4 receptor. P08173. CHO-hM4 cells, ACh EC80, Fluo-8 calcium fluorescence. inhibition, % at 3 µM. 360,000 compounds, 0.73% hits;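 active = inhibition above its plate's cutoff, the mean inhibition of sample wells plus 3 SD, cut at about 27% in these data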;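 also: 0% = acetylcholine EC80 with DMSO and 100% = DMSO without agonist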
OXTR potentiate – potentiators of human oxytocin receptor. activation, % at 3 µM. CHO-OTR cells, Fluo-8 calcium fluorescence, potentiator mode; 0% = oxytocin EC15, 100% = EC100. 320,000 compounds, 0.061% hits. P30559;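 active = activation above that plate's cutoff, the mean activation of tested compounds plus 3 SD, cut at about 6.6% in these data, passing the limit was not always enough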;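 also: 100% uses oxytocin at 75 nM as the full agonist control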
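Assay system: CHO cell line stably expressing human OTR. Reagent: EC15 oxytocin agonist. Dosing: single dose, 3.0 µM nominal final compound concentration. Timing: compound 6 min at room temperature before oxytocin, 100 s read. Signal: kinetic Fluo-8 calcium fluorescence. Controls: oxytocin EC15 low and EC100 high.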
The depositor's hits bear a star; x = no result shown; ! = not confirmed by another sample.

SMILES	V1aR counter	CHRM4 PAM	OXTR ag	CHRM4 agonist	CHRM4 antagonist	OXTR potentiate
CC1C(O)=C(c2ccccc2)P(=O)(Cc2ccccc2)C1C (stereo unspecified)	x	-2	x	1	9	x
S=C(Nc1ccc(Cl)c(Cl)c1)NC1CCN(Cc2ccccc2)CC1	39*	3	42*	46*	38*	-32
CCC(C)c1ccccc1NC(=O)COc1ccc(-n2cnnn2)cc1 (stereo unspecified)	-1	20*	-1	2	-13	-5
Cc1cc(C)c(C)c(S(=O)(=O)N2CCC(C(=O)N3CC(C)CC(C)C3)CC2)c1C (stereo unspecified)	-1	20*	-3	0	-5	6
CC(C)CNC(=O)NC(=O)COc1ncnc2sccc12	1	28*	2	1	12	4
C[N+]1(CC2COC3(CCCCC3)O2)CCCC1 (stereo unspecified)	1	-10	1	0	4	6
CC(C)(C)c1ccccc1NC(=O)c1ccc2c(c1)SC1=NS(=O)(=O)CCN12	1	8	0	0	-11	2
CC(=O)NCc1nc2ccccc2n1Cc1ccccc1C	1	5	1	1	-3	-3
NNC1=N[C@H]2CS(=O)(=O)C[C@H]2S1	1	24*	-1	1	-5	-2
COc1ccc(CCNc2ncnc3sc(C)cc23)cc1OC	x	-11	x	21	27*	x
O=C(NCc1ccccc1)c1ccc(F)c(F)c1	0	20*	-1	4	2	-6
O=C1CCc2cc(S(=O)(=O)NCc3ccc(F)cc3)cc3c2N1CCC3	4	8	2	8	-8	-17
CCOc1ccc(NC(=O)C2CCC(C)(C(=O)O)C2(C)C)cc1 (stereo unspecified)	0	2	0	1	2	-17
CCCCNc1c(-c2ccc(OC)c(Sc3ccc(OC)cc3)c2)nc2cnccn12	1	-3	-1	13	16	-3
COc1cccc(CN(C)C(=O)c2cc(-c3ccc(OC)c(OC)c3)nc3ccccc23)c1	x	-8	x	12	30*	x
CC(C)N(C)C(=O)c1ccc(OC2CCN(CCc3ccccc3)CC2)cc1	2	-30	3	2	6	0
Cc1onc(-c2ccccc2)c1C(=O)NNC(=S)NC(=O)/C=C/c1cccs1	24*	-5	29*	1	-2	-11
Cc1cccc(-c2noc(CN(C(=O)C(c3ccccc3)c3ccccc3)C(C)C)n2)c1	2	-2	1	1	-11	-8
CCOC(=O)N1CCN(C(=O)c2ccc3c(=O)n(CCC4=CCCCC4)c(=O)[nH]c3c2)CC1	1	-24	0	2	39*	-20
CC1CC1c1ccc(/C=C(\C#N)C(=O)Nc2ccc(Cl)cc2)o1 (stereo unspecified)	1	-6	-1	2	2	-4
O=C1c2ccccc2C(=O)N1Cc1cnc(N2CCN(c3ccccc3)CC2)s1	3	8	-1	2	-1	-9
Cc1ccc(O)c([C@H](CCN(C(C)C)C(C)C)c2ccccc2)c1	2	-19	1	5	100*	-10
N#CC1C(=O)c2ccccc2C1c1ccccc1 (stereo unspecified)	x	-10	x	5	59*	x
NC(=O)C1CCN(C(=O)CCC(=O)c2cccs2)CC1	1	8	1	0	-14	-1
Cc1nc(N)c(C#N)c(-c2ccccc2Cl)c1C	6	29*	3	2	-1	-7
SMILES	V1aR counter	CHRM4 PAM	OXTR ag	CHRM4 agonist	CHRM4 antagonist	OXTR potentiate
Cc1ccccc1NC(=O)Cn1c(NCC(C)O)nc2ccccc21 (stereo unspecified)	1	-6	-1	0	2	-8
CC(C)(C)C(=O)CC1(O)C(=O)N(Cc2ccc(Cl)cc2)c2ccccc21 (stereo unspecified)	0	38*	3	3	10	2
CCN(CC)CCN1c2ccccc2Sc2ccccc21	10	-18	2	3	89*	-7
CCN(CC)CCN1c2ccccc2Sc2ccc3ccccc3c21	2	-15	4	4	20	-4
Cc1ccc([N+](=O)[O-])cc1S(=O)(=O)Nc1ccc(C(=O)NCC2CCCO2)cc1 (stereo unspecified)	1	1	1	0	7	-4
COc1cc(/C=C/C(=O)/C=C(O)/C=C/c2ccc(O)c(OC)c2)ccc1O	41*	-12	33*	44*	32*	-10
CSc1nnc(-c2cccc(C)c2)n1N	0	32*	0	1	3	-9
Cc1cc(C)n2nc(C(=O)N/N=C/c3cccc(Cl)c3)nc2n1	0	32*	0	1	1	-7
CCOc1cc(/C=C/C(=O)c2ccc(OC)c(CN3CCOCC3)c2)cc(Br)c1O	20	-14	14	33*	0	-6
O=C(CCN1C(=O)NC2(CCCC2)C1=O)Nc1cccc(S(=O)(=O)N2CCOCC2)c1	0	2	-1	1	6	-9
N#C/C(=C\c1coc2ccc(O)cc2c1=O)C(=O)Nc1nc2ccccc2s1	308*	-38	257*	67*	39*	-13
CC(=O)c1ccc(NC(=O)c2ccc3c(=O)n4c(nc3c2)CCCCC4)cc1	5	5	4	7	-15	-14
CCCCNC(=O)C1C(c2ccc(OC)cc2)=Nc2ccccc2N1C(=O)c1cccnc1 (stereo unspecified)	x	3	x	0	0	x
Cc1ccc(NC(=O)/C(C#N)=N/Nc2ccc(C(=O)O)cc2)c(C)c1	1	-2	-1	0	9	7
FC(F)(F)c1nc2nc(Cl)c(Cl)nc2[nH]1	x	-3	x	-1	3	x
CCOC(=O)COc1ccccc1/C=C\[N+](=O)[O-]	2	-9	2	4	27*	-1
CCOC(=O)C1CCCN(C(=O)Cn2nc(C)c3c(C)n(-c4ccccc4)nc3c2=O)C1 (stereo unspecified)	1	17*	-2	1	0	-4
O=C(CN1C(=O)NC2(CCCCCC2)C1=O)N1CCN(c2ccccc2)CC1	1	-4	2	15	-2	-5
Cc1nc(C)c(-c2csc(Nc3ccccn3)n2)s1	2	-2	0	3	-4	-18
N#Cc1cccc(-c2csc(C(O)c3ccc(F)cc3)n2)c1 (stereo unspecified)	x	-1	x	3	-7	x

Source: PubChem BioAssay (The Scripps Research Institute Molecular Screening Center)
